Results gathered from unrelated publications.
Each line is one published result; the experiments were not run side by side.
Cell line: DU-145
Read-out: cell growth or viability

COc1ccccc1/C=C/C(=O)c1ccc(OC)c(S(N)(=O)=O)c1  GI50 (SRB; 48 h): 3200 nM
S=C([S][Au-][P+](CCCCCC[P+]([Au-][S]C(=S)n1cccn1)(c1ccccc1)c1ccccc1)(c1ccccc1)c1ccccc1)n1cccn1  GI50: 1310 nM
COc1ccc(C(=O)/C=C/c2cccc(Br)c2)cc1S(N)(=O)=O  GI50 (SRB; 48 h): 3600 nM
COc1cccc(S(=O)(=O)N2CCc3cc(OS(N)(=O)=O)c(OC)cc3C2)c1  GI50 (WST-1; 96 h): 56700 nM
CCOc1c(OC)cc(CN2CCc3cc(OS(N)(=O)=O)c(OC)cc3C2)cc1OC  GI50 (WST-1; 96 h): 100 nM
COc1cc2c(cc1OS(N)(=O)=O)CCN(Cc1cccc(C(C)=O)c1)C2  GI50 (WST-1; 96 h): 1850 nM
COc1ccc(C(=O)/C=C/c2cccnc2)cc1S(N)(=O)=O  GI50 (SRB; 48 h): 11200 nM
COc1ccc(-c2ccc(-c3ccc(C(=N)N)nc3)s2)cc1  GI50: 1770 nM
CCOc1c(OC)cc(CN2CCc3cc(O)c(OC)cc3C2)cc1OC  GI50 (WST-1; 96 h): 300 nM
COc1cc2c(cc1O)CCN(Cc1ccc(OC)c(OC)c1OC)C2  GI50 (WST-1; 96 h): > 100000 nM
COc1ccc(C(=O)/C=C/c2ccc3ccccc3c2)cc1S(N)(=O)=O  GI50 (SRB; 48 h): 3300 nM
CCc1cc(CN2CCc3cc(OS(N)(=O)=O)c(OC)cc3C2)cc(CC)c1CC  GI50 (WST-1; 96 h): 1800 nM
COc1cc2c(cc1O)CCN(C(=O)c1cc(OC)c(OC)c(OC)c1)C2  GI50 (WST-1; 96 h): 921 nM
CCOc1cc(CN2CCc3cc(OS(N)(=O)=O)c(OC)cc3C2)cc(OCC)c1OCC  GI50 (WST-1; 96 h): 8500 nM
COc1cccc(C(=O)N2CCc3cc(O)c(OC)cc3C2)c1  GI50 (WST-1; 96 h): 31300 nM
COc1cccc(Oc2ccccc2NC(=O)CNC(=O)c2cccc3ccccc23)c1  GI50 (SRB; 48 h): 708 nM
CCOc1cc(CN2CCc3cc(O)c(OC)cc3C2)cc(OCC)c1OCC  GI50 (WST-1; 96 h): > 100000 nM
COc1ccc(C(=O)/C=C/c2ccccc2Br)cc1S(N)(=O)=O  GI50 (SRB; 48 h): 3300 nM
COc1ccc(OC)c(CN2CCc3cc(OS(N)(=O)=O)c(OC)cc3C2)c1  GI50 (WST-1; 96 h): 2610 nM
